Measurements: ChEMBL document CHEMBL5244249, “Discovery of tofacitinib derivatives as orally active antitumor agents based on the scaffold hybridization strategy” (Eur J Med Chem, 2020)
Calls of active or inactive are those of the source. The rule behind the calls is not given here.

Legend:
MGC-803 [1] = test: Cell cycle arrest in human MGC-803 cells assessed as S phase cells at 7.5 uM incubated for 24 hrs by RNase/PI staining based flow cytometric analysis (reference value: 27.1%); assay type: functional
MGC-803 [2] = test: Induction of apoptosis in human MGC-803 cells assessed as viable cells at 7.5 uM incubated for 48 hrs by Annexin V-FITC/PI staining based flow cytometric analysis (reference value: 96.7 %); assay type: functional; conditions: read-out: Activity
MGC-803 [3] = test: Antiproliferative activity against human MGC-803 cells assessed as decrease in cell viability at 10 uM preincubated with SP600125 for 4 hrs followed by compound addition and measured after 24 hrs by MTT assay; assay type: functional, cell-based
Method in brief: (§1)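 MGC-803 cells pre-incubated 4 h with SB203580 (4 μM) or SP600125 (20 μM), then exposed to 10 μM test compound for 24 h; viability by MTT, expressed as percent of control. Mean ± SD, three independent experiments.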

[4] = Activation of MAPK pathway in human MGC-803 cells assessed as change in phosphorylated Erk5 expression at 5 to 10 uM incubated for 24 hrs by Western blot analysis; assay type: cell-based; conditions: dose 5-10 µM
MGC-803 [5] = test: Induction of mitochondrial dysfunction in human MGC-803 cells assessed as upregulation of cleaved caspase-3 expression at 5 to 10 uM incubated for 24 hrs by Western blot analysis; assay type: functional, cell-based; conditions: dose 5-10 µM
Method in brief: (§2)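 Western blot of caspase 9, 3, 7, PARP and γH2A.X in MGC-803 lysates after 24 h exposure to 5, 7.5 or 10 μM; band quantitation; mean ± SD from three independent experiments.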

MGC-803 [6] = test: Cell cycle arrest in human MGC-803 cells assessed as G0/G1 phase cells at 10 uM incubated for 24 hrs by RNase/PI staining based flow cytometric analysis (reference value: 54.99%); assay type: functional
MGC-803 [7] = test: Induction of apoptosis in human MGC-803 cells assessed as viable cells at 5 uM incubated for 24 hrs by Annexin V-FITC/PI staining based flow cytometric analysis (reference value: 90.3 %); assay type: functional; conditions: read-out: Activity
MGC-803 [8] = test: Induction of apoptosis in human MGC-803 cells assessed as late apoptotic cells at 5 uM incubated for 48 hrs by Annexin V-FITC/PI staining based flow cytometric analysis (reference value: 0.5 %); assay type: functional
MGC-803 [9] = test: Induction of apoptosis in human MGC-803 cells assessed as activation of cytochrome C release from mitochondria to cytoplasm incubated for 24 hrs by Western blot analysis; assay type: functional, cell-based; conditions: dose 5-10 µM
Method in brief: (§3)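 After 24 h exposure of MGC-803 cells, Bcl-2, Mcl-1, Bax and cytochrome c release assessed by Western blot with band quantitation; mean ± SD from three independent experiments.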

MGC-803 [10] = test: Induction of apoptosis in human MGC-803 cells assessed as viable cells at 10 uM incubated for 24 hrs by Annexin V-FITC/PI staining based flow cytometric analysis (reference value: 90.3 %); assay type: functional; conditions: read-out: Activity
[11] = Activation of MAPK pathway in human MGC-803 cells assessed as increase in phosphorylated p38 expression at 5 to 10 uM incubated for 24 hrs by Western blot analysis; assay type: cell-based; conditions: filed as activator, dose 5-10 µM
MGC-803 [12] = test: Induction of mitochondrial dysfunction in human MGC-803 cells assessed as upregulation of cleaved caspase-9 expression at 5 to 10 uM incubated for 24 hrs by Western blot analysis; assay type: functional, cell-based; conditions: dose 5-10 µM; method in brief: as §2
MGC-803 [13] = test: Induction of apoptosis in human MGC-803 cells assessed as early apoptotic cells at 7.5 uM incubated for 24 hrs by Annexin V-FITC/PI staining based flow cytometric analysis (reference value: 3.9 %); assay type: functional
MGC-803 [14] = test: Induction of mitochondrial dysfunction in human MGC-803 cells assessed as increase in ratio of green to red fluorescence intensity incubated for 24 hrs by JC-1 staining based fluorescence microscopic analysis; assay type: functional, cell-based; conditions: dose 5-10 µM
MGC-803 [15] = test: Inhibition of cell migration in human MGC-803 cells incubated for 24 hrs by wound healing assay; assay type: functional, cell-based; conditions: dose 5-10 µM
Method in brief: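 Wound-healing scratch assay in MGC-803 monolayers; 24 h exposure to 0, 5, 7.5 or 10 μM; migration quantified; three independent experiments, mean ± SD.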

MGC-803 [16] = test: Induction of mitochondrial dysfunction in human MGC-803 cells assessed as increase in green fluorescence intensity at 7.5 uM incubated for 24 hrs by JC-1 staining based fluorescence microscopic analysis (reference value: 9.9%); assay type: functional
[17] = Cytotoxicity against human GES1 cells assessed as inhibition of cell growth incubated for 72 hrs by MTT assay; assay type: toxicity, cell-based
MGC-803 [18] = test: Antiproliferative activity against human MGC-803 cells assessed as decrease in cell viability at 10 uM preincubated with SB203580 for 4 hrs followed by compound addition and measured after 24 hrs by MTT assay; assay type: functional, cell-based; method in brief: as §1
[19] = Activation of MAPK pathway in human MGC-803 cells assessed as change in p38 total expression at 5 to 10 uM incubated for 24 hrs by Western blot analysis; assay type: cell-based; conditions: dose 5-10 µM
MGC-803 [20] = test: Antitumor activity against human MGC-803 cells xenografted in SCID mouse assessed as decrease in average tumor weight at 12.5 mg/kg, IG administered for 21 days relative to control; assay type: functional; parameters: scale not given: the % may be the effect or the level left; conditions: time 21 day
Method in brief: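 MGC-803 cells implanted subcutaneously on the right side of SCID mice; dosed at 12.5 or 25 mg/kg in 0.5% CMC-Na (vehicle control) for 21 days. Body weight and tumor size recorded periodically; tumors excised and weighed at end. Means ± SD.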

MGC-803 [21] = test: Induction of apoptosis in human MGC-803 cells assessed as late apoptotic cells at 10 uM incubated for 24 hrs by Annexin V-FITC/PI staining based flow cytometric analysis (reference value: 3.8 %); assay type: functional
MGC-803 [22] = test: Induction of apoptosis in human MGC-803 cells assessed as necrotic cells at 10 uM incubated for 48 hrs by Annexin V-FITC/PI staining based flow cytometric analysis (reference value: 0.3 %); assay type: functional
MGC-803 [23] = test: Induction of apoptosis in human MGC-803 cells assessed as decrease in Mcl-1 protein expression at 5 to 10 uM incubated for 24 hrs by Western blot analysis; assay type: functional, cell-based; conditions: dose 5-10 µM; method in brief: as §3
[24] = Activation of MAPK pathway in human MGC-803 cells assessed as change in ERK1/2 total expression at 5 to 10 uM incubated for 24 hrs by Western blot analysis; assay type: cell-based; conditions: dose 5-10 µM
MGC-803 [25] = test: Induction of apoptosis in human MGC-803 cells assessed as decrease in Bcl-2 protein expression at 5 to 10 uM incubated for 24 hrs by Western blot analysis; assay type: functional, cell-based; conditions: dose 5-10 µM; method in brief: as §3
[26] = Toxicity in SCID mouse xenografted with human MGC-803 cells assessed as effect on general health at 12.5 to 25 mg/kg, IG administered for 21 days; assay type: organism-based; conditions: in vivo, po, 504 h, dose 12.5-25 mg/kg, time 21 day
Method in brief: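 SCID mice bearing subcutaneous MGC-803 xenografts (right side) dosed with 12.5 or 25 mg/kg over 21 days, 0.5% CMC-Na vehicle as control; body weight and tumor size monitored periodically; major organs examined histopathologically at end; means ± SD.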

MGC-803 [27] = test: Induction of apoptosis in human MGC-803 cells assessed as late apoptotic cells at 7.5 uM incubated for 48 hrs by Annexin V-FITC/PI staining based flow cytometric analysis (reference value: 0.5 %); assay type: functional
MGC-803 [28] = test: Cell cycle arrest in human MGC-803 cells assessed as G0/G1 phase cells at 5 uM incubated for 24 hrs by RNase/PI staining based flow cytometric analysis (reference value: 54.99%); assay type: functional

## Cc1cc(N2CC[C@@H](C)[C@@H](N(C)c3ncnc4[nH]ccc34)C2)n2nc(SCc3ccc(C(F)(F)F)cc3)nc2n1
MGC-803 [1]
  Activity: 29.36%
MGC-803 [2]
  viability at 7.5 µM: 22.1%
MGC-803 [3]
  Activity: inactive
[4]
  Activity: inactive
MGC-803 [5]
  Activity: Active
MGC-803 [6]
  Activity: 56.74%
MGC-803 [7]
  viability at 5 µM: 81.7%
MGC-803 [8]
  Activity: 17.2%
MGC-803 [9]
  Activity: Dose-Dependent Effect
MGC-803 [10]
  viability at 10 µM: 57.1%
[11]
  Activity: Active
MGC-803 [12]
  Activity: Active
MGC-803 [13]
  Activity: 11.5%
MGC-803 [14]
  Activity: Dose-Dependent Effect
MGC-803 [15]
  inhibition: Dose-Dependent Effect
MGC-803 [16]
  Activity: 39.1%
[17]
  IC50 at 72 h: 17.3 µM
MGC-803 [18]
  Activity: inactive
[19]
  Activity: inactive
MGC-803 [20]
  Activity: 56.8%
MGC-803 [21]
  Activity: 28%
MGC-803 [22]
  Activity: 0.9%
MGC-803 [23]
  Activity: Active
[24]
  Activity: inactive
MGC-803 [25]
  Activity: Active
[26]
  Activity: Non-Toxic
MGC-803 [27]
  Activity: 67.5%
MGC-803 [28]
  Activity: 56.93%
